Measured values from paper PMC12282580 (RSC Advances, 2025).

What was measured:
[1] = system: SW620 cells (colon cancer); assay: Cytotoxicity assay; type: cell-based; conditions: Homo sapiens, SW-620, 48 h, read-out: Cytotoxicity (IC50) SW620
SW620 cells = assay: Morphological changes; type: cell-based, human; conditions: 5 μM, 24-hour treatment
Outline: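 SW620 cells exposed to test compound at 5 μM for 24 h, then photographed on an imaging system through 20× or 40× objectives to record morphology.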

[2] = system: SW620 human colon cancer cells; assay: Cell cycle analysis; type: cell-based; conditions: 5 μM, 24-hour treatment, effect less pronounced for 7d and 11d compared to SAHA
Outline: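 Controls were untreated cells and vehicle-treated cells (DMSO 0.05%). Data shown as histograms plus bar graphs.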

[3] = system: SW620 human colon cancer cells; assay: Apoptosis assay; type: cell-based; conditions: 5 μM, 24-hour treatment, early apoptosis levels exceeding those observed with SAHA
Outline: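 Annexin V-FITC/PI dual staining, with untreated and vehicle (DMSO 0.05%) controls. Data presented as histograms with accompanying bar graphs.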

[4] = system: MDA-MB-231 cells (breast cancer); assay: Cytotoxicity assay; type: cell-based, human; conditions: read-out: Cytotoxicity (IC50) MDA-MB-231; MDA-MB-231 breast cancer; 48h; MTT

Row | SMILES | IC50 [1] | further results
1 | COc1cccc2c1C(=O)c1c(O)c3c(c(O)c1C2=O)C[C@@](O)(C(=O)CO)C[C@@H]3O[C@H]1C[C@H](N)[C@H](O)[C@H](C)O1 [ADR, adriamycin, reference compound] | 0.56 ± 0.1 µM | 
2 | O=C(NO)c1ccc(Cn2cc(Cn3cnc4ccccc4c3=O)nn2)cc1 [Compound 7a, N-Hydroxy-4-((4-((4-oxoquinazolin-3(4H)-yl)methyl)-1H-1,2,3-triazol-1-yl)methyl)benzamide] | 9.21 ± 0.72 µM | 
3 | Cc1ccc2ncn(Cc3cn(Cc4ccc(C(=O)NO)cc4)nn3)c(=O)c2c1 [Compound 7b, N-Hydroxy-4-((4-((6-methyl-4-oxoquinazolin-3(4H)-yl)methyl)-1H-1,2,3-triazol-1-yl)methyl)benzamide] | 43.1 ± 4.55 µM | 
4 | Cc1ccc2c(=O)n(Cc3cn(Cc4ccc(C(=O)NO)cc4)nn3)cnc2c1 [Compound 7c, N-Hydroxy-4-((4-((7-methyl-4-oxoquinazolin-3(4H)-yl)methyl)-1H-1,2,3-triazol-1-yl)methyl)benzamide] | 7.34 ± 0.94 µM | 
5 | O=C(NO)c1ccc(Cn2cc(Cn3cnc4ccc(Cl)cc4c3=O)nn2)cc1 [Compound 7d, 4-((4-((6-Chloro-4-oxoquinazolin-3(4H)-yl)methyl)-1H-1,2,3-triazol-1-yl)methyl)-N-hydroxybenzamide] | 3.64 ± 0.31 µM | Morphological changes (SW620 cells): induced characteristic apoptotic morphological alterations; Cell cycle effect [2]: induced G2/M phase cell cycle arrest; Pro-apoptotic effect [3]: significantly induced early and late apoptosis
6 | O=C(NO)c1ccc(Cn2cc(Cn3cnc4ccc(F)cc4c3=O)nn2)cc1 [Compound 7e, 4-((4-((6-Fluoro-4-oxoquinazolin-3(4H)-yl)methyl)-1H-1,2,3-triazol-1-yl)methyl)-N-hydroxybenzamide] | 5.87 ± 1.55 µM | 
7 | O=C(NO)c1ccc(Cn2cc(Cn3cnc4cc(F)ccc4c3=O)nn2)cc1 [Compound 7f, 4-((4-((7-Fluoro-4-oxoquinazolin-3(4H)-yl)methyl)-1H-1,2,3-triazol-1-yl)methyl)-N-hydroxybenzamide] | 8.23 ± 2.04 µM | 
8 | O=C(NO)c1ccc(Cn2cc(Cn3cnc4ccc(Br)cc4c3=O)nn2)cc1 [Compound 7g, 4-((4-((6-Bromo-4-oxoquinazolin-3(4H)-yl)methyl)-1H-1,2,3-triazol-1-yl)methyl)-N-hydroxybenzamide] | 20.8 ± 5.32 µM | 
9 | O=C(NO)c1ccc(Cn2cc(Cn3cnc4cc(Br)ccc4c3=O)nn2)cc1 [Compound 7h, 4-((4-((7-Bromo-4-oxoquinazolin-3(4H)-yl)methyl)-1H-1,2,3-triazol-1-yl)methyl)-N-hydroxybenzamide] | 3.77 ± 1.87 µM | 
10 | O=C(NO)c1ccc(Cn2cc(Cn3cnc4ccc(I)cc4c3=O)nn2)cc1 [Compound 7i, N-Hydroxy-4-((4-((6-iodo-4-oxoquinazolin-3(4H)-yl)methyl)-1H-1,2,3-triazol-1-yl)methyl)benzamide] | 5.52 ± 1.04 µM | 
11 | O=C(/C=C/c1ccc(Cn2cc(Cn3cnc4ccccc4c3=O)nn2)cc1)NO [Compound 11a, (E)-N-Hydroxy-3-(4-((4-((4-oxoquinazolin-3(4H)-yl)methyl)-1H-1,2,3-triazol-1-yl)methyl)phenyl)acrylamide] | 5.07 ± 2.92 µM | 
12 | Cc1ccc2ncn(Cc3cn(Cc4ccc(/C=C/C(=O)NO)cc4)nn3)c(=O)c2c1 [Compound 11b, (E)-N-Hydroxy-3-(4-((4-((6-methyl-4-oxoquinazolin-3(4H)-yl)methyl)-1H-1,2,3-triazol-1-yl)methyl)phenyl)acrylamide] | 9.82 ± 2.46 µM | 
13 | Cc1ccc2c(=O)n(Cc3cn(Cc4ccc(/C=C/C(=O)NO)cc4)nn3)cnc2c1 [Compound 11c, (E)-N-Hydroxy-3-(4-((4-((7-methyl-4-oxoquinazolin-3(4H)-yl)methyl)-1H-1,2,3-triazol-1-yl)methyl)phenyl)acrylamide] | 11.7 ± 4.39 µM | 
14 | O=C(/C=C/c1ccc(Cn2cc(Cn3cnc4ccc(Cl)cc4c3=O)nn2)cc1)NO [Compound 11d, (E)-3-(4-((4-((6-Chloro-4-oxoquinazolin-3(4H)-yl)methyl)-1H-1,2,3-triazol-1-yl)methyl)phenyl)-N-hydroxyacrylamide] | 3.15 ± 0.33 µM | Morphological changes (SW620 cells): induced characteristic apoptotic morphological alterations; Cell cycle effect [2]: induced G2/M phase cell cycle arrest; Pro-apoptotic effect [3]: significantly induced early and late apoptosis
15 | O=C(/C=C/c1ccc(Cn2cc(Cn3cnc4ccc(F)cc4c3=O)nn2)cc1)NO [Compound 11e, (E)-3-(4-((4-((6-Fluoro-4-oxoquinazolin-3(4H)-yl)methyl)-1H-1,2,3-triazol-1-yl)methyl)phenyl)-N-hydroxyacrylamide] | 4.57 ± 3.54 µM | 
16 | O=C(/C=C/c1ccc(Cn2cc(Cn3cnc4cc(F)ccc4c3=O)nn2)cc1)NO [Compound 11f, (E)-3-(4-((4-((7-Fluoro-4-oxoquinazolin-3(4H)-yl)methyl)-1H-1,2,3-triazol-1-yl)methyl)phenyl)-N-hydroxyacrylamide] | 5.34 ± 0.76 µM | 
17 | O=C(/C=C/c1ccc(Cn2cc(Cn3cnc4ccc(Br)cc4c3=O)nn2)cc1)NO [Compound 11g, (E)-3-(4-((4-((6-Bromo-4-oxoquinazolin-3(4H)-yl)methyl)-1H-1,2,3-triazol-1-yl)methyl)phenyl)-N-hydroxyacrylamide] | 9.16 ± 0.08 µM | IC50 [4]: 9.07 ± 0.42 µM
18 | O=C(/C=C/c1ccc(Cn2cc(Cn3cnc4cc(Br)ccc4c3=O)nn2)cc1)NO [Compound 11h, (E)-3-(4-((4-((7-Bromo-4-oxoquinazolin-3(4H)-yl)methyl)-1H-1,2,3-triazol-1-yl)methyl)phenyl)-N-hydroxyacrylamide] | 5.73 ± 0.76 µM | IC50 [4]: 5.55 ± 0.18 µM
19 | O=C(/C=C/c1ccc(Cn2cc(Cn3cnc4ccc(I)cc4c3=O)nn2)cc1)NO [Compound 11i, (E)-N-Hydroxy-3-(4-((4-((6-iodo-4-oxoquinazolin-3(4H)-yl)methyl)-1H-1,2,3-triazol-1-yl)methyl)phenyl)acrylamide] | 28.5 ± 8.19 µM | 
20 | O=C(CCCCCCC(=O)Nc1ccccc1)NO [SAHA, suberoylanilide hydroxamic acid, reference compound] |  | Cell cycle effect [2]: induced G2/M phase cell cycle arrest
